# Assay results as given in ChEMBL document CHEMBL2062509, “Synthesis of benzo-annulated tryptanthrins and their biological properties” (Bioorg Med Chem, 2012).
# How the values were obtained:
# Bos taurus [1] = organism: Bos taurus; assay: Inhibition of calf thymus DNA topoisomerase 1-mediated relaxation of supercoiled pBR322 DNA at 100 uM after 30 mins by agarose gel electrophoresis analysis
# Bos taurus [2] = organism: Bos taurus; assay: Inhibition of calf thymus DNA topoisomerase 1-mediated relaxation of supercoiled pBR322 DNA at 20 uM after 30 mins by agarose gel electrophoresis analysis
# [3] = target: DNA topoisomerase 2-alpha (Homo sapiens) (UniProt P11388); assay: Inhibition of human DNA topoisomerase 2alpha-mediated relaxation of supercoiled pBR322 DNA at 100 uM after 30 mins by agarose gel electrophoretic analysis
# How it was run: (§1)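 Human topo IIα (0.2 units) and 100 ng supercoiled pBR322, 30 min at 37 °C with or without compound in 10 mM Tris-HCl pH 7.9, 50 mM NaCl, 5 mM MgCl2, 1 mM EDTA, 1 mM ATP, 15 µg/mL BSA. Quenched with 7 mM EDTA. Resolved on 1% agarose in TAE (25 V, 4 h), ethidium-stained, supercoiled DNA quantified under UV.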
# T47D = assay: Cytotoxicity against human T47D cells after 72 hrs by MTT assay; format: functional, cell-based
# HCT-15 = assay: Cytotoxicity against human HCT15 cells after 72 hrs by MTT assay; format: functional, cell-based; conditions: HCT-15, 72 h
# DU-145 = assay: Cytotoxicity against human DU145 cells after 72 hrs by MTT assay; format: functional, cell-based; conditions: DU-145, 72 h
# HEK293 = assay: Cytotoxicity against human HEK293 cells after 72 hrs by MTT assay; format: cell-based; conditions: HEK293, 72 h
# [4] = target: DNA topoisomerase 2-alpha (Homo sapiens) (UniProt P11388); assay: Inhibition of human DNA topoisomerase 2alpha-mediated relaxation of supercoiled pBR322 DNA at 20 uM after 30 mins by agarose gel electrophoretic analysis; how it was run: as §1
# [5] = tested on: Mycobacterium tuberculosis; assay: Antituberculosis activity against Mycobacterium tuberculosis; format: functional
# [6] = target: T1, Polyunsaturated fatty acid 5-lipoxygenase (Homo sapiens, UniProt P09917); assay: Inhibition of 5-lipoxygenase
# T1 sequence (P09917 whole entry): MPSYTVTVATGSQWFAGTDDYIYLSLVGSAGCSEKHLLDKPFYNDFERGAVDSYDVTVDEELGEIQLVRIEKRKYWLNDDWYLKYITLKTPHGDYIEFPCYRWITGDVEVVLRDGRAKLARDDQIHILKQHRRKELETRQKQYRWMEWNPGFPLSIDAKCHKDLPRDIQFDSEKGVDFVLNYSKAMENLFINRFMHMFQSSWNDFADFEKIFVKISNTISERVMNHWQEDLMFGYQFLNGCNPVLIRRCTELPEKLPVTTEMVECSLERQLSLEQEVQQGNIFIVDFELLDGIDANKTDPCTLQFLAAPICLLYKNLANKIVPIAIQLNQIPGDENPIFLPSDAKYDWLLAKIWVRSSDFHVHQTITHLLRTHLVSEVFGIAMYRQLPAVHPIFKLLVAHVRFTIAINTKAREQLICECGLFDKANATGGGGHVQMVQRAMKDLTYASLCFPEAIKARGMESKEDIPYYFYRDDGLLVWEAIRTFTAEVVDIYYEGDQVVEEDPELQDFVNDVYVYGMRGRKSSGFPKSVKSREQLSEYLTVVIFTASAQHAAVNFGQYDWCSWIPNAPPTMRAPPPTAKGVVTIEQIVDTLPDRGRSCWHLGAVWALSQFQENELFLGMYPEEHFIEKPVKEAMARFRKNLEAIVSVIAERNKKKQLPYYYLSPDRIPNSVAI
# HT-1376 = assay: Cytotoxicity against human HT-1376 cells; format: functional
# Sequence of DNA topoisomerase 2-alpha (Homo sapiens) (P11388 whole entry): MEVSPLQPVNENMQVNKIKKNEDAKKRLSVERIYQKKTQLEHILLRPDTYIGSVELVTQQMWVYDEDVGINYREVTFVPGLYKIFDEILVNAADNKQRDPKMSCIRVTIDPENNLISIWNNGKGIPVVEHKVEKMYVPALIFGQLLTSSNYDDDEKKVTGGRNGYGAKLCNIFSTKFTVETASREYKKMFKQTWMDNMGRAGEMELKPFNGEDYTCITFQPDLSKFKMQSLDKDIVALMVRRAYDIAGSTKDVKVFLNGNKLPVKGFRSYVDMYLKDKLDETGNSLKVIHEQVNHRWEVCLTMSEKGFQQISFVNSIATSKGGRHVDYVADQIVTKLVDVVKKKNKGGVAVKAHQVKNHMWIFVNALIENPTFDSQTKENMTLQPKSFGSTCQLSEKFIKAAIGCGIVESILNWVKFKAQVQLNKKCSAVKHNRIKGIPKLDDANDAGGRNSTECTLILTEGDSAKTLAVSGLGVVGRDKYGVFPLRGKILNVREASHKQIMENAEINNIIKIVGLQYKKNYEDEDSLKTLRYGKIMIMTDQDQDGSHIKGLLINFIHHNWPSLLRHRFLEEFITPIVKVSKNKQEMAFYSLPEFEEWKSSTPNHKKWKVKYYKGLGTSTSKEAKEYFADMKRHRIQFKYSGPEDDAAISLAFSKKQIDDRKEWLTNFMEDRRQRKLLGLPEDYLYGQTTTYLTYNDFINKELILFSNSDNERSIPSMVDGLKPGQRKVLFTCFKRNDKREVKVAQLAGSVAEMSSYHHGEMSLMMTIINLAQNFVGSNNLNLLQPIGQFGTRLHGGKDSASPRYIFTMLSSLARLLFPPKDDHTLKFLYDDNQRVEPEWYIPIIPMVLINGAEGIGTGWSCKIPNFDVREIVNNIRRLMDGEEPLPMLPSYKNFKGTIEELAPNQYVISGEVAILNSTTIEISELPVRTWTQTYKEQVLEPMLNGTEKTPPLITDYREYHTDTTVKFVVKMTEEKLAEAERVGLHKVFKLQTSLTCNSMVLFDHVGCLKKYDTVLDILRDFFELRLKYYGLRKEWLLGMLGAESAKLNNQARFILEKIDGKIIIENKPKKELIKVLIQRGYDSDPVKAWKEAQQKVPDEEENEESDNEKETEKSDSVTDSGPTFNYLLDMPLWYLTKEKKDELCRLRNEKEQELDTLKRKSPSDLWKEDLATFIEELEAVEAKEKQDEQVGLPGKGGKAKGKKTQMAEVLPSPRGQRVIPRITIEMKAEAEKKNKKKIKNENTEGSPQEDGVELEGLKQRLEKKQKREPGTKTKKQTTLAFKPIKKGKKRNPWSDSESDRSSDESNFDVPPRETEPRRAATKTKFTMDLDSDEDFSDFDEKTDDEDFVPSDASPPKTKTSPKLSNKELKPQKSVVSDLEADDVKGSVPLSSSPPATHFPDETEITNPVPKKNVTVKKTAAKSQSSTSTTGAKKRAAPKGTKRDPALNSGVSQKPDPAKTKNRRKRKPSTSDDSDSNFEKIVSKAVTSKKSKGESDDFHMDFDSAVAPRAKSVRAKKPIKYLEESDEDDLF
Compound,inhibition (Bos taurus [1]) [%],inhibition (Bos taurus [2]) [%],inhibition [3] [%],IC50 (T47D) [µM],IC50 (HCT-15) [µM],IC50 (DU-145) [µM],IC50 (HEK293) [µM],inhibition [4] [%],MIC [5] [µg/mL],IC50 [6] [µM],Activity (HT-1376) [µM]
O=C1c2cc3ccccc3cc2-n2c1nc1cc3ccccc3cc1c2=O,41.9,3.6,12.6,25.7,26.2,26.1,2.31,,,,
O=C1c2c(ccc3ccccc23)-n2c1nc1cc3ccccc3cc1c2=O,39.1,3.8,71.3,25.2,32.8,34,24.2,5.83,,,
O=C1c2ccccc2-n2c1nc1ccccc1c2=O [TRYPTANTHRIN],68.4,4.09,4.54,14.3,8.49,6.22,4.11,,10,0.15,10
COc1cc([C@@H]2c3cc4c(cc3[C@@H](O[C@@H]3O[C@@H]5CO[C@@H](C)O[C@H]5[C@H](O)[C@H]3O)[C@H]3COC(=O)[C@H]23)OCO4)cc(OC)c1O [ETOPOSIDE],,,,1.21,0.28,1.42,0.41,,,,
O=C1c2cc3ccccc3cc2-n2c1nc1ccccc1c2=O,69.6,5.4,75.9,21.5,6.15,17.8,10.7,5.95,,,
O=C1c2ccc3ccccc3c2-n2c1nc1ccccc1c2=O,53.4,4.1,14,22.8,12.6,21.4,22.1,,,,
O=C1c2ccccc2-n2c1nc1cc3ccccc3cc1c2=O [BENZO[K]TRYPTANTHRIN],18.8,,16,23.1,25.8,26,31.5,,,,
O=C1c2ccc3ccccc3c2-n2c1nc1cc3ccccc3cc1c2=O,84.1,3.5,53.5,34.9,24,32.3,20.3,19.1,,,
COc1cccc2c1C(=O)c1c(O)c3c(c(O)c1C2=O)C[C@@](O)(C(=O)CO)C[C@@H]3O[C@H]1C[C@H](N)[C@H](O)[C@H](C)O1 [DOXORUBICIN],,,,1.82,1.76,,1,,,,
O=C1c2c(ccc3ccccc23)-n2c1nc1ccccc1c2=O,47.8,4.9,8.13,31.3,24.7,27.7,25.7,,,,
CC[C@@]1(O)C(=O)OCc2c1cc1n(c2=O)Cc2cc3ccccc3nc2-1 [CAMPTOTHECIN],63.1,26.3,,9.17,9.92,9.29,7.94,,,,
